Where a SMILES comes first, the peptide text is derived from it. [ ]: non-standard residue; d: D form. The star is where a group is joined. Hydrocinnamoyl = O=C(CCc1ccccc1)*; Ac5c = NC1(C(=O)O)CCCC1; Deg = CCC(N)(CC)C(=O)O
Key:
human liver cathepsin B = human liver cathepsin B (Homo sapiens, UniProt P07858); experiment: Cathepsin B inhibition assay; type: biochemical
In short: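 Human liver cathepsin B (1 nM) in 50 mM NaOAc pH 6.0 with 1 mM EDTA and 0.5 mM DTT. Z-Arg-Arg-AMC at 50 µM or 250 µM, plus varying inhibitor concentrations in DMSO (2% total). Ki is the mean of triplicates from Dixon plots (r ≥ 0.95). Selectivity ratio is […].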

[1] = molecular target: T1, porcine erythrocyte μ-calpain (Sus scrofa, UniProt P35750); experiment: Calpain inhibition assay; type: biochemical
T1 sequence (P35750 1-714): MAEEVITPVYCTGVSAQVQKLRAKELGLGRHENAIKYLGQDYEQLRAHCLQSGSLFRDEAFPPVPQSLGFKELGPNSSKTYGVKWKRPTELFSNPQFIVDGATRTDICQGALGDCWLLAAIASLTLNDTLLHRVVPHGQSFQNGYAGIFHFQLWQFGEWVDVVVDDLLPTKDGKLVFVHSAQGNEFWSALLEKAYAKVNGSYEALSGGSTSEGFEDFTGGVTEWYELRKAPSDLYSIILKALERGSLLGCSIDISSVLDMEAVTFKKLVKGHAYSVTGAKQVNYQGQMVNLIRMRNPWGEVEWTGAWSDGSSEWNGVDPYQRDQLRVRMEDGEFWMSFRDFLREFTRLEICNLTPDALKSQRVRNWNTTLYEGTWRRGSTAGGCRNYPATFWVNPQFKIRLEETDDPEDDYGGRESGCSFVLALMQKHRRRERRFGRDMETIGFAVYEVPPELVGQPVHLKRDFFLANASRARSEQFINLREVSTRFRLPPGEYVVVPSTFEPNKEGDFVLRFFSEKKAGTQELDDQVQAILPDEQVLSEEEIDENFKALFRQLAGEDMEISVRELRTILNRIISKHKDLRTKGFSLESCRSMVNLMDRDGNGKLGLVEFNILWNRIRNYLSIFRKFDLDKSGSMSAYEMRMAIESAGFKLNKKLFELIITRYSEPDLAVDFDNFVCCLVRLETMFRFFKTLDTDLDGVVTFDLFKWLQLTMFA
T1 sequence (P04574 1-266 partner): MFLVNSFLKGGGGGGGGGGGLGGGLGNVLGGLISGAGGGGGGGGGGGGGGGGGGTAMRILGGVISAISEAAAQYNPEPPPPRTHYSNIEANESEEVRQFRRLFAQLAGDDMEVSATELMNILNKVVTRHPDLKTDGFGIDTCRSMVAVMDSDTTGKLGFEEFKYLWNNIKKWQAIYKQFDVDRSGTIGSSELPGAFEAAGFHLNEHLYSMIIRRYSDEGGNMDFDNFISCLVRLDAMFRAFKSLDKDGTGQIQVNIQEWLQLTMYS

With `O=C[C@H](Cc1ccccc1)NC(=O)C1(NC(=O)CCc2ccccc2)CCCC1` [Compound 2, 1-(3-Phenyl-propionylamino)-cyclopentane carboxylic acid (1-benzyl-2-oxo-ethyl)-amide] (Hydrocinnamoyl-[Ac5c]-Phe-aldehyde) the “cathepsin B inhibition relative to compound 3” value (human liver cathepsin B; 2 compared to 3) was 3 fold and the “selectivity for cathepsin B compared to μ-calpain” value (human liver cathepsin B; as stated in abstract) was 3 fold.
`CCC(CC)(NC(=O)CCc1ccccc1)C(=O)N[C@H](C=O)Cc1ccccc1` [Compound 3, N-(1-Benzyl-2-oxo-ethyl)-2-ethyl-2-(3-phenyl-propionylamino)-butyramide] (Hydrocinnamoyl-[Deg]-Phe-aldehyde) was tested, and the “selectivity for μ-calpain compared to cathepsin B” value [1] was “over 35 fold” and the “potency for μ-calpain inhibition relative to compound 2” value ([1]; 3 compared to 2) was “over 20 fold”.

Reference: publication PMC2575414 (Bioorganic & medicinal chemistry letters, 2008)
